Source: ChEMBL document CHEMBL1127795, “Small-molecule immunostimulants. Synthesis and activity of 7,8-disubstituted guanosines and structurally related compounds” (1994)
“And” between values parts separate entries of the source, which are not always exact repeats. Equal values may be shown once.

Experiments:
Mus musculus [1] = species on record: Mus musculus; test: Effective dose for its ability to act as B-cell mitogens (mitogenicity); Neg indicates a response lower than vehicle control; assay type: functional
Procedure, shortened: (§1)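 CBA/CaJ mouse spleen cells (1 × 10⁵/0.2 mL) exposed to graded compound concentrations, dissolved in water or DMSO and diluted in medium, for 24 h. [³H]thymidine then added for a further 24 h; incorporation by scintillation counting. ED50 and maximal response expressed relative to a concurrently run standard (loxoribine in most cases).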

Mus musculus [2] = species on record: Mus musculus; test: Percent of maximum response was tested for its ability to act as B-cell mitogens (mitogenicity); assay type: functional; procedure, shortened: as §1
Mus musculus [3] = species on record: Mus musculus; test: Tested to augment the antibody response of B cells to sheep red blood cell (SRBC) challenge (adjuvanticity); Neg indicates a response lower than vehicle control; assay type: functional, cell-based
Procedure, shortened: (§2)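 CBA/CaJ spleen cells depleted of T cells with anti-T cell monoclonal antibody (1:1000, 30 min, 4 °C) then complement (37 °C, 45 min). Cultured ± 0.1% SRBC antigen in serum-containing medium with compound from zero to 10⁻³ M for 4 d. Plaque-forming cells counted in agarose with guinea pig complement. ED50 and maximal response relative to a concurrent standard.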

Mus musculus [4] = species on record: Mus musculus; test: Percent of maximum response was tested to augment the antibody response of B cells to sheep red blood cell challenge; assay type: functional; procedure, shortened: as §2
YAC-1 [5] = test: Percent of maximum response was tested for its ability to stimulate the natural killer response in murine in vitro cell assays; assay type: functional, Mus musculus
YAC-1 [6] = test: Stimulation of natural killer (NK) response in Yac-1 cell line (mouse, lymphoma); Neg indicates a response lower than vehicle control; assay type: functional, cell-based
Mus musculus [7] = test: In vivo natural killer cell response in splenocytes of mice injected with 2 mg intravenous dose % lysis of YAC-1 cells at effector: target ratio of 25:1; assay type: functional
Procedure, shortened: (§3)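 Mice dosed intravenously with 2 mg compound, with saline as the vehicle control. Spleens were removed 48 h later. Splenocytes were tested against 5 × 10⁴ ⁵¹Cr-labelled YAC-1 target cells in a 4-h ⁵¹Cr-release assay at four effector:target ratios. Results are mean % lysis ± one standard deviation, N = 3–5 mice per group.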

Mus musculus [8] = test: In vivo natural killer cell response in splenocytes of mice injected with 2 mg intravenous dose. % lysis of YAC-1 cells at effector: target ratio of 100:1; assay type: functional; procedure, shortened: as §3
Mus musculus [9] = test: In vivo natural killer cell response in splenocytes of mice injected with 2 mg intravenous dose. % lysis of YAC-1 cells at effector: target ratio of 200:1; assay type: functional; procedure, shortened: as §3
Mus musculus [10] = test: In vivo natural killer cell response in splenocytes of mice injected with 2 mg parenteral dose. % lysis of YAC-1 cells at effector: target ratio of 100:1; assay type: functional
Procedure, shortened: (§4)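 Each mouse received 2 mg compound, and spleens were taken at 48 h. Splenocyte NK activity was measured as specific lysis of 5 × 10⁴ ⁵¹Cr-labelled YAC-1 cells over 4 h at four effector:target ratios. Results are mean % lysis ± one standard deviation, N = 3–5 mice per group.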

Mus musculus [11] = test: In vivo natural killer cell response in splenocytes of mice injected with 2 mg parenteral dose. % lysis of YAC-1 cells at effector: target ratio of 25:1; assay type: functional; procedure, shortened: as §4
Mus musculus [12] = test: In vivo natural killer cell response in splenocytes of mice injected with 2 mg parenteral dose. % lysis of YAC-1 cells at effector: target ratio of 50:1; assay type: functional; procedure, shortened: as §4
Mus musculus [13] = test: In vivo natural killer cell response in splenocytes of mice injected with 2 mg subcutaneous dose. % lysis of YAC-1 cells at effector: target ratio of 100:1; assay type: functional
Procedure, shortened: (§5)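 Mice dosed subcutaneously with 2 mg compound, with sesame oil as the vehicle control. Splenocytes were harvested 48 h after dosing and assayed in a 4-h ⁵¹Cr-release test against 5 × 10⁴ labelled YAC-1 cells at four effector:target ratios. Results are mean % lysis ± one standard deviation, 3–5 mice per group.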

Mus musculus [14] = test: In vivo natural killer cell response in splenocytes of mice injected with 2 mg subcutaneous dose. % lysis of YAC-1 cells at effector: target ratio of 200:1; assay type: functional; procedure, shortened: as §5
Mus musculus [15] = test: In vivo natural killer cell response in splenocytes of mice injected with 2 mg subcutaneous dose. % lysis of YAC-1 cells at effector: target ratio of 25:1; assay type: functional; procedure, shortened: as §5
Mus musculus [16] = test: In vivo natural killer cell response in splenocytes of mice injected with 2 mg subcutaneous dose. % lysis of YAC-1 cells at effector: target ratio of 50:1; assay type: functional; procedure, shortened: as §5
Mus musculus [17] = test: In vivo natural killer cell response in splenocytes of mice injected with 2 mg intravenous dose. % lysis of YAC-1 cells at effector: target ratio of 50:1; assay type: functional; procedure, shortened: as §3
Mus musculus [18] = test: In vivo natural killer cell response in splenocytes of mice injected with 2 mg parenteral dose % lysis of YAC-1 cells at effector: target ratio of 200:1; assay type: functional; procedure, shortened: as §4
Mus musculus [19] = species on record: Mus musculus; test: Ability to act as B-cell mitogens; assay type: functional; conditions: read-out: ED50 (the source's name); procedure, shortened: as §1
Mus musculus [20] = species on record: Mus musculus; test: Augment antibody response of B cells to sheep red blood cell (SRBC) challenge (adjuvanticity); assay type: functional; conditions: read-out: ED50 (the source's name); procedure, shortened: as §2
YAC-1 [21] = test: Stimulation of natural killer (NK) response in Yac-1 cell line (mouse, lymphoma); assay type: functional; conditions: read-out: ED50 (the source's name)
Mus musculus [22] = species on record: Mus musculus; test: Effective dose was tested for its ability to act as B-cell mitogens (mitogenicity); assay type: functional; conditions: read-out: ED50 (the source's name); procedure, shortened: as §1
YAC-1 [23] = test: Tested for its ability to stimulate the natural killer (NK) response in murine in vitro cell assays; assay type: functional; conditions: Mus musculus, read-out: ED50 (the source's name)
YAC-1 [24] = test: Percent of maximum response was tested for its ability to stimulate the natural killer (NK) response in murine in vitro cell assays; assay type: functional, Mus musculus
Mus musculus [25] = test: In vivo natural killer cell response in splenocytes of mice injected with 2 mg intravenous dose % lysis of YAC-1 cells at effector: target ratio of 100:1; assay type: functional; procedure, shortened: as §3
Mus musculus [26] = test: In vivo natural killer cell response in splenocytes of mice injected with 2 mg intravenous dose % lysis of YAC-1 cells at effector: target ratio of 200:1; assay type: functional; procedure, shortened: as §3
Mus musculus [27] = test: In vivo natural killer cell response in splenocytes of mice injected with 2 mg intravenous dose % lysis of YAC-1 cells at effector: target ratio of 50:1; assay type: functional; procedure, shortened: as §3
Mus musculus [28] = test: In vivo natural killer cell response in splenocytes of mice injected with 2 mg parenteral dose % lysis of YAC-1 cells at effector: target ratio of 50:1; assay type: functional; procedure, shortened: as §4
Mus musculus [29] = test: In vivo natural killer cell response in splenocytes of mice injected with 2 mg parenteral dose % lysis of YAC-1 cells at effector: target ratio of 100:1; assay type: functional; procedure, shortened: as §4

Structure (SMILES)	ED50 (Mus musculus [1])	Max response (Mus musculus [2])	ED50 (Mus musculus [3])	Max response (Mus musculus [4])	Max response (YAC-1 [5])	ED50 (YAC-1 [6])	EC50 (Mus musculus [19])	EC50 (Mus musculus [20])	EC50 (YAC-1 [21])	other results
C=CCn1c(=O)n([C@@H]2O[C@H](CO)[C@H]3OC(C)(CCC(=O)NC)O[C@H]32)c2nc(N)nc(O)c21 (some centres not stated)	Negative	0%	Negative	9%	0%	Negative	–	–	–	–
Cn1c(=O)n2c3c1c(=O)nc(N)n3CC1OC2[C@H](O)C1O (single isomer, unassigned)	Negative	0%	Negative	9%	6%	Negative	–	–	–	–
C=CCn1c(=O)n([C@@H]2O[C@H](CO)[C@@H](O)[C@H]2O)c2nc(N)[nH]c(=O)c21 [LOXORIBINE]	–	100%	–	100%	100%	–	10 µM	3 µM	13 µM	Ratio (Mus musculus [7]): 22.8; Ratio (Mus musculus [8]): 48.9; Ratio (Mus musculus [9]): 52.2; Ratio (Mus musculus [10]): 18.9; Ratio (Mus musculus [11]): 7.7; Ratio (Mus musculus [12]): 11.8; Ratio (Mus musculus [13]): 19.5; Ratio (Mus musculus [14]): 27.6; Ratio (Mus musculus [15]): 9.3; Ratio (Mus musculus [16]): 12.7; Ratio (Mus musculus [17]): 38.6; Ratio (Mus musculus [18]): 29.6
Nc1nc(O)c2nc(S)n([C@H]3O[C@H](CO)[C@@H](O)[C@H]3O)c2n1	Negative	6%	Negative	8%	0%	Negative	–	–	–	–
CCCn1c(=O)n(C2CCC(CO)O2)c2nc(NC(=O)C(C)(C)C)nc(O)c21 (configuration not stated)	Negative	4%	Negative	19%	0%	Negative	–	–	–	–
C=CCn1c(=O)n(C2CN(CCCC)CC(CO)O2)c2nc(N)nc(O)c21 (configuration not stated)	–	52%	–	38%	–	–	–	5 µM	–	EC50 (Mus musculus [22]): 49 µM; EC50 (YAC-1 [23]): 17 µM; Max response (YAC-1 [24]): 94%
C=CCn1c(=O)n(C2C=CC(CO)O2)c2nc(N)nc(O)c21 (configuration not stated)	–	84%	–	45%	89%	–	30 µM	6 µM	11 µM	Ratio (Mus musculus [25]): 36.4; Ratio (Mus musculus [26]): 47.4; Ratio (Mus musculus [7]): 16.1; Ratio (Mus musculus [27]): 25.7; Ratio (Mus musculus [28]): 25.2; Ratio (Mus musculus [29]): 33.2 and 15.7; Ratio (Mus musculus [18]): 50.8
Nc1nc(O)c2c(n1)n(C1OC(CO)[C@@H](O)[C@H]1O)c(=O)n2Cc1ccc([N+](=O)[O-])cc1 (some centres not stated)	–	16%	–	147%	50%	–	50 µM	40 µM	48 µM	Ratio (Mus musculus [13]): 20.7; Ratio (Mus musculus [14]): 27.4 and 9.9; Ratio (Mus musculus [16]): 15.8
C=CCn1c(=O)n(C2C[C@H](O)C(CO)O2)c2nc(N)nc(O)c21 (some centres not stated)	–	131%	–	99%	75%	–	–	30 µM	100 µM	EC50 (Mus musculus [22]): 134 µM
Cc1nc2nc3c(c(O)n2n1)n(CCN1CCCCC1)c(=O)n3C1OC(CO)[C@@H](O)[C@H]1O (some centres not stated)	Negative	0.1%	Negative	1%	0%	Negative	–	–	–	–
